Values after ≈ are worked out from the molar mass of the structure shown.
Tests used:
Staphylococcus aureus [1] = assay: Antibacterial activity against 10^6 CFU/ml methicillin or oxacillin-resistant Staphylococcus aureus ATCC 43300 after 18 hrs by NCCLS broth microdilution method; type: functional; conditions: ATCC 43300, 18 h
In short: (§1)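 Broth microdilution per NCCLS, in 96-well plates; strains grown on Trypticase soy media. Compounds dissolved in 10% (v/v) acetone in water, serially diluted to 0.5–256 µg/mL (10 levels, twofold). Wells inoculated with 10⁶ cfu/mL suspension, 37 °C for 18 h. MIC = lowest concentration with no visible growth, converted to µM by molecular weight; average of at least four separate experiments.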

Staphylococcus aureus [2] = assay: Antibacterial activity against Staphylococcus aureus 29213 at 150 ug/ml after 24 hrs by agar diffusion method; type: functional; conditions: Staphylococcus aureus, 29213, 24 h; read-out: DIZ
In short: (§2)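 Agar diffusion per NCCLS. Mueller-Hinton agar plates were swab-inoculated and dried 5 min. Sterile 1 cm discs were loaded with compound solution and placed on the plates. Incubation was 24 h at 37 °C (A. baumannii, E. coli, K. pneumoniae, S. aureus) or 30 °C (B. subtilis). Read-out was inhibition zone diameter, with ampicillin as positive control.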

Klebsiella pneumoniae = assay: Antibacterial activity against Klebsiella pneumoniae 13883 at 150 ug/ml after 24 hrs by agar diffusion method; type: functional; conditions: Klebsiella pneumoniae, 13883, 24 h, read-out: DIZ; in short: as §2
Staphylococcus aureus [3] = assay: Antibacterial activity against 10^6 CFU/ml oxacillin-susceptible Staphylococcus aureus ATCC 29213 after 18 hrs by NCCLS broth microdilution method; type: functional; conditions: ATCC 29213, 18 h; in short: as §1
Acinetobacter baumannii = assay: Antibacterial activity against Acinetobacter baumannii 19606 at 150 ug/ml after 24 hrs by agar diffusion method; type: functional; conditions: Acinetobacter baumannii, 19606, 24 h, read-out: DIZ; in short: as §2
Escherichia coli = assay: Activity of Escherichia coli pantothenate kinase
In short: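 E. coli PanK, expressed and purified, at 278 nM in 50 mM Tris-HCl pH 7.6. Mix: ATP 1.5 mM, NADH 0.3 mM, phosphoenolpyruvate 0.5 mM, MgCl₂ 10 mM, KCl 20 mM, pyruvate kinase and lactate dehydrogenase (5 units each). Started by adding substrate (10–160). ADP formation was coupled to NADH loss, read at 340 nm, 25 °C. Kinetic parameters came from a Michaelis–Menten fit.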

Compound | MIC (Staphylococcus aureus [1]) | zone of inhibition at 150 µg/mL (Staphylococcus aureus [2]) | zone of inhibition at 150 µg/mL (Klebsiella pneumoniae) | MIC (Staphylococcus aureus [3]) | zone of inhibition at 150 µg/mL (Acinetobacter baumannii) | Km (Escherichia coli) | kcat (Escherichia coli)
CCCCCNC(=O)CCNC(=O)[C@H](O)C(C)(C)CO | 7 µM (≈ 2.02 µg/mL) | 16 mm | < 11 mm | 7 µM (≈ 2.02 µg/mL) | < 11 mm | – | –
CCCCCC[C@](C)(CO)[C@@H](O)C(=O)NCCC(=O)NCCCCC | > 715 µM | 16 mm | < 11 mm | > 715 µM | < 11 mm | – | –
C=CCC(CO)(CC=C)[C@@H](O)C(=O)NCCC(=O)NCCCCC | 376 µM (≈ 128 µg/mL) | 16 mm | < 11 mm | 376 µM (≈ 128 µg/mL) | < 11 mm | – | –
CCCCCNC(=O)CCNC(=O)[C@H](O)[C@@](C)(CO)Cc1ccccc1 | > 703 µM | 16 mm | < 11 mm | > 703 µM | < 11 mm | – | –
CCCCCNC(=O)CCNC(=O)[C@H](O)[C@@](C)(CO)CC1CC1 | 24 µM (≈ 7.88 µg/mL) | 16 mm | < 11 mm | 24 µM (≈ 7.88 µg/mL) | < 11 mm | – | –
CCCCCNC(=O)CCNC(=O)[C@H](O)[C@@](C)(CO)CC1CCC1 | 374 µM (≈ 128 µg/mL) | 16 mm | < 11 mm | 374 µM (≈ 128 µg/mL) | < 11 mm | – | –
CCCCCCCCCNC(=O)CCNC(=O)[C@H](O)C(C)(C)CO | 0.4 µM (≈ 0.138 µg/mL) | 16 mm | < 11 mm | 0.4 µM (≈ 0.138 µg/mL) | < 11 mm | – | –
CCCCCNC(=O)CCNC(=O)[C@H](O)[C@@](C)(CO)CCC | 13 µM (≈ 4.11 µg/mL) | 16 mm | < 11 mm | 13 µM (≈ 4.11 µg/mL) | < 11 mm | – | –
CCCCCNC(=O)CCNC(=O)[C@H](O)[C@](C)(CC)CO | 7 µM (≈ 2.12 µg/mL) | 16 mm | < 11 mm | 7 µM (≈ 2.12 µg/mL) | < 11 mm | – | –
CCCCCNC(=O)CCNC(=O)[C@H](O)C(CO)(CCC)CCC | > 744 µM | 16 mm | < 11 mm | > 744 µM | < 11 mm | – | –
C=CC[C@](C)(CO)[C@@H](O)C(=O)NCCC(=O)NCCCCC | 3.2 µM (≈ 1.01 µg/mL) | 16 mm | < 11 mm | 3.2 µM (≈ 1.01 µg/mL) | < 11 mm | 534 µM | 0.87 s⁻¹
C=CC[C@](C)(CO)[C@@H](O)C(=O)NCCC(=O)NCCCCCCCCC | 1 µM (≈ 0.371 µg/mL) | 16 mm | < 11 mm | 1 µM (≈ 0.371 µg/mL) | < 11 mm | – | –
CCCCCNC(=O)CCNC(=O)[C@H](O)[C@@](C)(CO)CC(C)C | 51 µM (≈ 16.9 µg/mL) | 16 mm | < 11 mm | 101 µM (≈ 33.4 µg/mL) | < 11 mm | – | –

Source: ChEMBL document CHEMBL1765039, “Geminal dialkyl derivatives of N-substituted pantothenamides: synthesis and antibacterial activity” (2011)
